Compound activity from PubChem.
EWS-Fli block – inhibitors of EWS/Fli oncoprotein transcriptional activity. A673 NR0B1-luciferase reporter, viability-normalised. inhibition, % at 12.6 µM. actives 0.67% (n = 350,000). AID 651661;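 active means mean inhibition of at least 50% after viability correction, with every replicate also passing that limit; inconclusive means mean reaches 50% but only one of two replicates passes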;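 further: firefly luciferase signal divided by Alamar Blue viability fluorescence both relative to DMSO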
TROY NFkB inh – TROY signaling inhibition. Q293 LMP1-TROYcd NF-kB luciferase reporter, 4 h. actives 0.98% (n = 360,000). inhibition, % at 10 µM. AID 1347056;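 active means compounds whose plate-normalised and pattern-corrected inhibition of the luciferase reporter signal at the single screening dose is 50% or more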
LGR2 inh – inhibitors of bursicon-induced Drosophila LGR2 receptor cAMP signaling | HEK293 LGR2, CRE-luciferase, bursicon-stimulated, 4 h | inhibition, % at 9.99 µM | actives 0.35% (n = 380,000);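 active means drop in luminescence signal, shown as inhibition above about 50% in the replicate tests, limit read from the data, passing the limit was not always enough; inconclusive means probably only some replicates passing the limit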;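 further: agonist challenge used bursicon conditioned medium at about half maximal strength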
FN deposit inh – fibronectin deposition inhibition | inhibition, % at 12.6 µM | AH1F fibroblasts, Alexa488-fibronectin deposition fluorescence, overnight | actives 0.086% (n = 350,000);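 active means mean inhibition across replicates of 30% or more, regardless of how many single replicates reach that level; inconclusive means mean under 30% yet at least half of replicates reach 30%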;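 further: positive control wells lacked labelled fibronectin entirely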
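Material: AH1F fibroblast monolayer depositing Alexa488-labelled fibronectin into matrix / Amount: 10000 AH1F cells per well / Signal: fluorescence 485/525 nm / Medium: DMEM, 2% serum / Compound: single dose, pinned / Incubation: 1 h cell adhesion before compound, then overnight fibronectin incubation / Reagent: Alexa488-FN, 24 nM final / Read-out: inhibition of fibronectin deposition signal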
TWEAK Fn14 block – blocks TWEAK-Fn14 interaction in a reporter cell assay; TWEAK-stimulated Fn14 reporter cells, luciferase luminescence, 8 h; inhibition, % at 10 µM; actives 2% (n = 360,000); in the data active means inhibition above about 50%
XiGFP reactiv – reactivates the inactive X chromosome in mouse fibroblasts; XiGFP mouse fibroblasts, % GFP-positive cells imaging, 3 d; cells co-treated with 5-aza-dC sensitizer; scaled so ellipticine positive control = 100%; activation, % at 7.58 µM; actives 0.055% (n = 360,000);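 active means mean normalized replicate activation at least 10% and every replicate at or above 10%; inconclusive means only one of the two criteria met; inactive means mean below 10% and not all replicates reach 10%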;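 further: 0% = median of on-plate neutral control wells and 100% = ellipticine 6 µM median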
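System: 68-5-11 XiGFP fibroblast line | Buffer or medium: DMEM containing 5-aza-dC | Compound: Single point | Times: Compounds 3 days, fix/stain 15 min at room temperature | Benchmarks: Positive control ellipticine, 6 µM final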
* = called active by the depositor; ? = inconclusive; / = not tested or not shown. Only some compounds are listed: those with a hit (about 2.3% of all), similar ones and a draw of the others.

SMILES	EWS-Fli block	TROY NFkB inh	LGR2 inh	FN deposit inh	TWEAK Fn14 block	XiGFP reactiv
C[C@@H]1CCCCO[C@H](CN(C)C)[C@H](C)CN([C@@H](C)CO)C(=O)c2cc(NC(=O)C3CCCCC3)ccc2O1	0.8	/	1.5	/	/	0.0
COCCNC(=O)C[C@@H]1CC[C@@H](NC(=O)NC2CCCCC2)[C@H](CO)O1	/	/	0.1	/	/	-0.8
CCCc1ccc(OC(=O)c2cccs2)cc1	/	-10.5	-16.0	/	-26.3	/
Cc1ccc(NC(=O)c2ccc(S(=O)(=O)N(C)c3ccccc3)cc2)cc1S(=O)(=O)N1CCOCC1	27.4	39.3	8.6	2.8	59.4*	0.0
CC[n+]1c(/C=C2\Sc3ccccc3N2C)ccc2cccc(C)c21	44.0	64.1*	81.3*	-91.4	85.0*	105.1*
C[C@@H]1CN([C@@H](C)CO)C(=O)Cc2cc(NS(=O)(=O)c3cn(C)cn3)ccc2O[C@H]1CN(C)Cc1ccc(-c2ccccc2)cc1	36.5	/	-23.2	/	/	-0.8
CN(c1cccc(Cl)c1)S(=O)(=O)c1cccc(C(=O)Nc2nc3ccccc3[nH]2)c1	18.6	34.9	?	11.7	74.3*	-0.1
CCCC(=O)Nc1cnc(NC(=O)c2cccc(F)c2)cc1C	/	28.9	/	/	65.5*	/
Nc1ccc2c3c(cccc13)-c1ccccc1-2	-9.6	-18.2	-1.1	-4.2	1.6	116.6*
C[C@H](CO)N1C[C@H](C)[C@@H](CN(C)C(=O)C2CC2)Oc2ncc(/C=C/c3ccccc3)cc2C1=O	-12.1	/	-1.0	14.5	/	0.0
NC(=O)c1ccsc1NC(=O)c1ccc2c(c1)CCCC2	11.0	19.7	62.6*	-3.3	48.5	0.0
C[n+]1ccn(CC(=O)c2cccs2)c1	8.1	-4.5	11.7	-6.9	-5.1	0.0
CC(C)NC(=O)N(C)C[C@@H]1Oc2ncc(C#Cc3ccncc3)cc2C(=O)N([C@H](C)CO)C[C@@H]1C	-19.6	/	14.7	-9.5	/	0.2
CNc1ncnc(Sc2ccc(Cl)cc2)c1[N+](=O)[O-]	26.8	-4.2	16.0	-1.6	85.7*	?
Cc1nc2ccccn2c1C(=O)Nc1ccc2c(c1)OCCO2	/	67.5*	/	-5.1	85.0*	/
C=C(c1ccc(O)cc1)c1ccc(O)cc1	/	51.5*	/	/	41.6	/
Cc1cc(C)c(O)c(NC(=S)NC(=O)Cc2ccccc2)c1	-7.8	-20.8	6.9	-23.9	71.7*	0.2
FC(F)(F)c1nnc2c(Sc3ccc(Cl)cc3)nc3ccccc3n12	/	-52.2	/	9.7	60.7*	/
COc1cccc(NC(=O)N2CCc3nc(Nc4ccc(C(C)C)cc4)ncc3C2)c1	-25.0	71.0*	/	-0.4	74.8*	-0.1
Cc1cc2oc(=O)cc(CN3CCN(c4ccccc4)CC3)c2cc1Cl	-8.5	-0.9	11.7	4.0	-10.2	0.0
O=C(NNc1nc2ccccc2s1)c1ccccc1F	-7.3	68.6*	-27.9	/	2.7	/
C[C@H](CO)N1C[C@H](C)[C@H](CN(C)C(=O)Nc2ccc3c(c2)OCO3)Oc2ncc(-c3cncnc3)cc2C1=O	2.7	/	5.9	/	/	1.4
C=CCN1c2ccccc2[C@]23C[C@@H](C(=O)OC)N(C(=O)c4ccc(Br)cc4)C2=NC(C(=O)OC)=C(C(=O)OC)[C@H]13	14.6	31.3	7.2	-1.3	61.0*	0.0
COCC#Cc1ccc2c(c1)O[C@@H](CN(C)C(=O)C1CC1)[C@@H](C)CN([C@H](C)CO)S2(=O)=O	-9.9	/	4.7	-16.9	/	0.4
NC(=O)NCC#Cc1ccc2c(c1)[C@]1(C(=O)N2)[C@H](C(=O)O)[C@H]2C(=O)O[C@H](c3ccccc3)[C@H](c3ccccc3)N2[C@@H]1c1ccccc1OCCO	-4.5	/	/	/	/	/
SMILES	EWS-Fli block	TROY NFkB inh	LGR2 inh	FN deposit inh	TWEAK Fn14 block	XiGFP reactiv
O=C(Nc1ccc(S(=O)(=O)N2CCCC2)cc1)c1ccc(CN2CCOCC2)cc1	/	21.9	/	0.7	22.2	/
COc1ccc(CNC(=O)C[C@H]2CC[C@H](NC(=O)c3ccc4c(c3)OCO4)[C@H](CO)O2)cc1	1.1	/	6.4	-7.4	/	-0.1
CC1=C(C(=O)OCc2ccc3c(c2)OCO3)C(c2ccc(F)cc2)NC(=O)N1 (stereo unspecified)	/	55.4*	27.8	14.4	86.7*	/
CCOC(=O)c1c(O)c2cc(Cl)ccc2n(CC)c1=O	15.1	1.5	0.1	-18.9	9.2	0.1
C[C@H](CO)N1C[C@H](C)[C@H](CN(C)CC2CC2)OCCCC[C@H](C)Oc2ccc(NC(=O)Nc3cccc4ccccc34)cc2C1=O	7.3	/	8.9	/	/	0.3
CC(=O)Nc1ccc(S(=O)(=O)Nc2cccc3cccnc23)cc1	8.2	15.0	7.5	-6.5	-17.2	0.0
O=S(=O)(NCc1ccc(Cl)c(Cl)c1)c1cc(Cl)ccc1N1CC[C@@H](O)C1	-4.8	/	-8.9	3.2	/	-0.2
